# A selection: hits, their analogues and other compounds. The true share with any hit is near 2.3%.
# TRPC4 potent: allosteric potentiators of mouse TRPC4 channel. Q9QUQ5. HEK293 TRPC4beta/mu-opioid, DAMGO EC20, Fluo-4 Ca2+ flux; stronger effect = higher value. B-score at 10 µM. actives 0.42% (n = 310,000). AID 2227;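 active means B-score of calcium response area above 5 SD of library B-scores, with initial fluorescence ratio within 5 SD of library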;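 further: B-score of integrated fluorescence ratio over time as area under calcium response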
# TRPC4 act: TRPC4 (mouse) channel activation; B-score at 10 µM; Q9QUQ5; actives 0.49% (n = 310,000); HEK293 TRPC4beta/mu-opioid, Fluo4 calcium fluorescence; stronger effect = higher value;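 active means B-score above 5 SD of library B-scores, and initial fluorescence ratio not above library mean plus 5 SD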;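 further: positive B-score marks a calcium rise read as TRPC4 activation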
#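 System – HEK293 cells stably co-expressing mouse TRPC4beta and mu-opioid receptor · Signal – Fluo4 calcium-sensitive dye fluorescence, kinetic, 1 Hz baseline · Benchmarks – buffer (low) and maximal DAMGO (high) · Read-out – B score of integrated fluorescence ratio per well · Incubation – dye loading 45 min room temperature, 110 s kinetic read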
# TRPC4 block: blocks the mouse TRPC4 cation channel; actives 0.39% (n = 300,000); Q9QUQ5; HEK293 TRPC4beta/mu-opioid, DAMGO-evoked Fluo4 calcium flux; stronger effect = lower value; B-score at 10 µM;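 active means B-score over 3 SD under the library average, no early fluorescence shift, positive overall ratio signal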
#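 Assay system: HEK293 cells with stable TRPC4beta plus mu-opioid receptor expression. Dosing: single dose. Measured by: Fluo4 Ca2+ flux fluorescence. Also added: DAMGO in two steps, submaximal then maximal. Read-out: B score from integrated Fluo4 fluorescence ratio.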
# TRPC6 inhibitor: mouse TRPC6 channel inhibition | Q61143 | HEK293-TRPC6, membrane potential dye, ACh-evoked depolarization; stronger effect = lower value | B-score at 10 µM | actives 1.1% (n = 310,000);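 active means B-score under library mean minus 3 SD, initial fluorescence not abnormally high, positive integrated signal ratio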;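 further: B-score derived from integrated fluorescence ratio over the kinetic read; more negative B-score means stronger inhibition of depolarization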
# TRPC6 act: mouse TRPC6 channel activation; Q61143; HEK293-TRPC6 membrane potential dye fluorescence; stronger effect = higher value; B-score at 10 µM; actives 0.13% (n = 310,000); AID 2550;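 active means B-score of the integrated fluorescence ratio above library mean plus 3 SD, and starting fluorescence ratio within library mean plus 5 SD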;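 further: higher score means more depolarization so channel activation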
# Numbers without * were called inactive; i = inactive.
SMILES,TRPC4 potent,TRPC4 act,TRPC4 block,TRPC6 inhibitor,TRPC6 act
CCCC(=O)C1=C(O)C(C(=O)OC)C(C)(C)CC1=NCCc1ccccc1 (stereo not given),i,i,i,i,i
Cc1cc(C)cc(NC(=O)CCc2nc3sc4c(c3c(=O)[nH]2)CCCC4)c1,i,i,i,i,i
Cc1cccn2c(=O)c(C=O)c(N3CCCCC3)nc12,i,i,i,i,i
CC(/C=C1\SC(=S)N(C(C(=O)O)C(C)C)C1=O)=C\c1ccccc1 (stereo not given),i,i,-6*,i,i
Cc1occc1C(=O)NC1CCCN(Cc2ccc(Cl)cc2)C1 (stereo not given),i,62*,i,i,i
CN1CCN(Cc2nc3ccccc3n2C)CC1CCO (stereo not given),19*,i,i,i,i
COc1ccc(CN2CCC(N(CCc3ccccc3)Cc3ccccc3)CC2)c(OC)c1,i,143*,i,i,i
CCNS(=O)(=O)c1ccc(CCC(=O)N2CCN(C(=O)OCC)CC2)cc1,i,i,i,i,i
Cc1c(OCC(=O)N2C[C@H]3C[C@@H](C2)c2cccc(=O)n2C3)ccc2c3c(c(=O)oc12)CCC3,i,i,i,i,i
C=CCc1cc(Cl)ccc1OCCCNC(C)C,i,i,i,i,i
CCc1ccc2nc3nc(C)cc(C)c3c(N)c2c1,i,i,-6*,i,i
C=CCSc1nc2ccsc2c(=O)n1-c1cccnc1,i,i,i,i,i
O=C(COc1ccc(F)cc1Br)N1CCN(S(=O)(=O)/C=C/c2ccccc2)CC1,12*,i,i,i,i
CN(C)c1ccc(NC(=O)CN2CCN(S(=O)(=O)c3cc(Cl)ccc3Cl)CC2)cc1,i,i,i,i,i
Cc1ccc(Nc2c(N)c(=O)oc3ccccc23)cc1,31*,i,i,i,i
CCN(CC)CCOC(=O)c1cccc(Br)c1,27*,i,i,i,i
COc1ccccc1C(O)P(=O)(OCC(C)C)c1ccc(N(C)C)cc1 (stereo not given),i,i,i,i,i
CC1(c2ccc(OC(F)F)cc2)NC(=O)N(CC(=O)Nc2ccc(OC(F)F)cc2)C1=O (stereo not given),i,54*,i,i,i
O=C(NCc1ccc(F)cc1)c1c2c(nc3ccccc13)CCN(Cc1ccccc1)C2,i,i,i,i,i
O=C(NCc1cccnc1)C1CCCN(Cc2cnn(-c3ccccc3)c2-n2cccc2)C1 (stereo not given),i,87*,i,i,i
COCCN(C(=O)CSc1nnc(-c2cccc(F)c2)n1N)c1c(N)n(Cc2ccccc2)c(=O)[nH]c1=O,i,i,i,i,i
O=C(CC12CC3CC(CC(C3)C1)C2)NC(Cc1ccccc1)C(=O)O (stereo not given),i,i,i,i,i
CC(C)(C)C(=O)NC(=S)NNC(=O)c1ccncc1,i,i,i,i,i
CCC(C)NCCC(=O)Nc1ccc(Cl)c(S(=O)(=O)Nc2ccc(Cl)cc2)c1 (stereo not given),11*,i,i,i,i
CC(C)NC(=O)C(c1ccc(F)cc1)N(C(=O)CCC(=O)Nc1ccccn1)C1CCCC1 (stereo not given),i,i,i,i,i
SMILES,TRPC4 potent,TRPC4 act,TRPC4 block,TRPC6 inhibitor,TRPC6 act
OCCC1CN(Cc2cccn2-c2cccnc2)CCN1CCc1ccccc1 (stereo not given),i,i,-5*,i,i
CCOc1ccc(S(=O)(=O)Nc2ccc(C(=O)N3CCCC3)cc2)cc1,i,i,i,i,i
COc1cc(NC(=O)CCN2CCN(C/C=C/c3ccccc3)CC2)cc(OC)c1,10*,73*,i,i,i
Cc1nn(C(C)C(=O)NCCN2CCCCCC2)c(=O)c2nn(-c3ccccc3)c(C)c12 (stereo not given),i,i,i,i,i
CC1(C)CC2CC(C)(CN2C(=O)c2cc(-c3ccc(O)cc3)on2)C1 (stereo not given),i,i,-6*,i,i
COc1ccc(C(=O)COc2ccc(F)cc2)c(O)c1,i,i,i,i,i
Cc1ccc(CNS(=O)(=O)c2ccc(CN3C(=O)c4cccnc4C3=O)s2)o1,i,i,i,i,i
Cc1nc2cc(NC(=O)N3CCCC3)ccc2n1C,i,i,i,i,i
COCC1CCN(Cc2cn(-c3ccccc3F)nc2-c2cc(C)sc2C)CC1,i,96*,i,i,i
Cc1ccc(Nc2c(-c3ccc(N(C)C)cc3)nc3ncccn23)cc1,i,i,i,i,i
Cc1ccc(C(=O)OCCN2CCN(c3ncc(C(F)(F)F)cc3Cl)CC2)cc1,16*,i,i,i,i
CN(C)C(CNC(=O)c1cc(S(=O)(=O)N(C)c2ccccc2)ccc1Cl)c1ccccc1 (stereo not given),i,i,i,i,i
CCOc1ccc(OCc2ccc(C(=O)NC(C)C)o2)cc1,i,i,i,i,i
COc1ccc(-n2c(SCC(=O)N/N=C/c3ccccc3OCC(=O)O)nc3ccccc3c2=O)cc1,i,i,i,i,i
CCCn1c(=O)c(C(=O)NNC(=O)c2ccccc2Cl)c(O)c2ccccc21,i,48*,i,i,i
Cc1ccccc1C(=O)Nc1cc(S(=O)(=O)N2CCCCC2)ccc1N1CCN(C)CC1,11*,i,i,i,i
COc1ccc(OCc2cc(C(=O)N3C[C@@H](C)O[C@@H](C)C3)no2)c(Cl)c1,i,i,i,i,i
Cc1ccc(-n2cc(CNCC3CC(=O)N(C4CC4)C3)c(-c3cccc(C)c3)n2)cc1 (stereo not given),i,153*,i,i,i
Cc1c(O)c(CN2CCCCC2)cc2c1oc(=O)c1ccccc12,i,i,i,i,i
CC(C)N(CC(N)=O)C(=O)Cc1coc2cc3c(cc12)CCC3,13*,i,i,i,i
CN(C)CCN(C(=O)CN1C(=O)c2ccccc2C1=O)c1nc2cc3c(cc2s1)OCO3,i,i,i,i,i
COc1ccc(C2Nc3ccc(Br)cc3C(c3ccccc3)N2CC(=O)O)cc1 (stereo not given),i,i,i,i,i
COc1cccc(-n2c(CCn3nc(C)c([N+](=O)[O-])c3C)n[nH]c2=S)c1,i,i,i,i,i
C=CCOc1ccc(Br)cc1CNC(C)(C)CO,i,i,-7*,i,i
CC(C)(C)c1ccc(/C=N/NC(=S)NCc2ccccc2)cc1,i,i,i,i,i
O=C(Nc1ccc(S(=O)(=O)Nc2ncccn2)cc1)C1=COCCO1,i,i,i,i,i
O=C(NNC(=S)NC(=O)c1cccc([N+](=O)[O-])c1)c1ccc(Br)cc1,i,79*,i,i,i
COc1cc(-c2nc3ccc4ccccc4c3c3c2CCC3)cc(OC)c1OC,i,i,i,i,i

# From PubChem
